Measurements taken from ChEMBL document CHEMBL5226372, “Tuaimenals B-H, Merosesquiterpenes from the Irish Deep-Sea Soft Coral Duva florida with Bioactivity against Cervical Cancer Cell Lines” (J Nat Prod, 2023).
Calls of active or inactive are those of the source. The rule behind the calls is not given here.

How the values were obtained:
[1] = system: Ca-Ski; assay: Antiproliferative activity against HPV-positive human Ca-Ski cells assessed as inhibition of cell growth incubated for 48 hrs by WST-1 assay; format: functional, cell-based
Procedure, shortened: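 CaSki cells were grown in RPMI 1640 with 10% FBS, kept below passage 10, at 37 °C and 5% CO2. They were seeded at 1000–3000 cells/well (about 50% confluence) and treated with 12 serial dilutions from 200 to 2 μM in DMSO (N = 3), with DMSO and 50 μM etoposide controls. After 48 h, 2 h WST-1 was read at 450/600 nm, normalized, and fitted by nonlinear regression.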

[2] = system: C-33-A; assay: Antiproliferative activity against HPV-negative human C-33-A cells assessed as inhibition of cell growth incubated for 48 hrs by WST-1 assay; format: functional, cell-based
Procedure, shortened: (§1)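 CaSki cells (RPMI 1640) and C33A cells (DMEM), passage <10, kept at 37 °C in 5% CO2. Cells were seeded at 1000–3000 per well to reach 50% confluency, then treated 48 h with serial dilutions from 200 to 2 μM in DMSO (N = 3). WST-1 was read after 2 h at 450/600 nm. Absorbances were normalized and EC50 came from nonlinear regression.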

[3] = system: Candida; assay: Antifungal activity against Candida; format: functional, organism-based
[4] = system: Enterococcus faecium; assay: Antibacterial activity against Enterococcus faecium; format: functional, organism-based
[5] = system: Staphylococcus aureus; assay: Antibacterial activity against Staphylococcus aureus; format: functional, organism-based
[6] = system: Klebsiella pneumoniae; assay: Antibacterial activity against Klebsiella pneumoniae; format: functional, organism-based
[7] = system: Acinetobacter baumannii; assay: Antibacterial activity against Acinetobacter baumannii; format: functional, organism-based
[8] = system: Pseudomonas aeruginosa; assay: Antibacterial activity against Pseudomonas aeruginosa; format: functional, organism-based
[9] = system: Enterobacter sp.; assay: Antibacterial activity against Enterobacter sp.; format: functional, organism-based
[10] = system: Mycobacterium tuberculosis; assay: Antibacterial activity against Mycobacterium tuberculosis; format: functional, organism-based
[11] = system: Human orthopneumovirus; assay: Antiviral activity against human respiratory syncytial virus; format: functional, organism-based
[12] = system: Ca-Ski; assay: Antiproliferative activity against HPV-positive human Ca-Ski cells assessed as inhibition of cell growth at 50 uM incubated for 48 hrs by WST-1 assay; format: functional, cell-based
[13] = system: C-33-A; assay: Antiproliferative activity against HPV-negative human C-33-A cells assessed as inhibition of cell growth at 50 uM incubated for 48 hrs by WST-1 assay; format: functional, cell-based
Procedure, shortened: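 C33A cells in DMEM, seeded at 1000–3000 per well and exposed to 50 μM etoposide as the positive control alongside a DMSO negative control (N = 3). Proliferation was read by WST-1 after 48 h treatment plus 2 h reagent incubation, at 450/600 nm. End-point absorbances were normalized.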

[14] = Selectivity ratio of EC50 for antiproliferative activity against HPV-positive human Ca-Ski cells to EC50 for antiproliferative activity against HPV-negative human C-33-A cells; format: functional; procedure, shortened: as §1

Compound | EC50 [1] [µM] | EC50 [2] [µM] | Activity [3] | Activity [4] | Activity [5] | Activity [6] | Activity [7] | Activity [8] | Activity [9] | Activity [10] | Activity [11] | Activity [12] | Activity [13] | Ratio EC50 [14]
CC(C)=CCC/C(C)=C/CCC1(C)C=Cc2c(C=O)c(O)c(C)c(O)c2O1 (stereo not drawn) | 46 | 58 | inactive | inactive | inactive | inactive | inactive | inactive | inactive | inactive | inactive |  |  | 
CC(=O)Oc1cc(C)c(O)c2c1C=CC(C)(CC/C=C(\C)CCC=C(C)C)O2 (stereo not drawn) | 25 | 14 | inactive | inactive | inactive | inactive | inactive | inactive | inactive | inactive | inactive |  |  | 
COc1cc(C)c(O)c2c1C=CC(C)(CC/C=C(\C)CCCC(C)(C)O)O2 (stereo not drawn) | 41 | 38 | inactive | inactive | inactive | inactive | inactive | inactive | inactive | inactive | inactive |  |  | 
CC(C)=CCC/C(C)=C/CC/C(C)=C/Cc1c(O)c(O)c(C)c(O)c1C=O | 23 | 14 | inactive | inactive | inactive | inactive | inactive | inactive | inactive | inactive | inactive |  |  | 
COc1cc([C@@H]2c3cc4c(cc3[C@@H](O[C@@H]3O[C@@H]5CO[C@@H](C)O[C@H]5[C@H](O)[C@H]3O)[C@H]3COC(=O)[C@H]23)OCO4)cc(OC)c1O |  |  |  |  |  |  |  |  |  |  |  | Active | Active | 
COc1cc(C)c(O)c2c1C=CC(C)(CC/C=C(\C)CCCC(C)(C)OC(C)=O)O2 (stereo not drawn) | 20 | 0.04 | inactive | inactive | inactive | inactive | inactive | inactive | inactive | inactive | inactive |  |  | 500
